Calls of active or inactive are those of the source. The calls are words filed in the database; no cut-off is given here.
Experiments:
MCF7 [1] = assay: Decrease in endogenous ceramide level in human MCF7 cells at 10 uM after 24 hrs; format: functional; design: scale not given: the % may be the effect or the level left
In short: (§1)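 MCF7 cells grown in RPMI 1640 with 10% FCS at 37 °C, 5% CO2. Seeded at ~50% density (1×10^6 cells), treated 24 h later with compounds in ethanol (0.1% final); controls got ethanol only. Cells washed in cold PBS and lipids extracted. Cer species and Sph quantified by HPLC-MS/MS (MRM, positive ion) against internal standards and calibration curves. Values given as pmol/nmol phospholipid and compared with ethanol controls.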

MCF7 [2] = assay: Decrease in endogenous sphingosine level in human MCF7 cells at 50 uM after 24 hrs; format: functional; design: scale not given: the % may be the effect or the level left; in short: as §1
MCF7 [3] = assay: Increase in endogenous ceramide level in human MCF7 cells at 50 uM after 24 hrs; format: functional
In short: (§2)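 MCF7 cells grown in RPMI 1640 with 10% FCS at 37 °C in 5% CO2. Seeded near 50% density and treated 24 h later with compound in ethanol (0.1% final); controls got ethanol alone. Cells washed in cold PBS and extracted. Cer species, Sph and S1P measured by HPLC-MS/MS (C8 column, positive-ion MRM) against internal standards and calibration curves. Results given as pmol/nmol phospholipid phosphate, relative to ethanol controls.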

MCF7 [4] = assay: Decrease in endogenous C24-ceramide level in human MCF7 cells upto 20 uM after 24 hrs; format: functional; design: scale not given: the % may be the effect or the level left; in short: as §1
MCF7 [5] = assay: Decrease in endogenous C24:1-ceramide level in human MCF7 cells upto 20 uM after 24 hrs; format: functional; design: scale not given: the % may be the effect or the level left; in short: as §1
MCF7 [6] = assay: Increase in endogenous C24:1-ceramide level in human MCF7 cells at >30 uM after 24 hrs; format: functional, cell-based; in short: as §2
MCF7 [7] = assay: Increase in endogenous C16-ceramide level in human MCF7 cells at >25 uM after 24 hrs; format: functional, cell-based; in short: as §1
MCF7 [8] = assay: Decrease in endogenous sphingosine level in human MCF7 cells at 20 uM after 24 hrs; format: functional, cell-based; in short: as §1
MCF7 [9] = assay: Increase in endogenous C16-ceramide level in human MCF7 cells at 10 uM within 30 mins; format: functional, cell-based; in short: as §1
MCF7 [10] = assay: Increase in endogenous C24-ceramide level in human MCF7 cells at 10 uM within 30 mins; format: functional, cell-based; in short: as §2
MCF7 [11] = assay: Increase in endogenous C24:1-ceramide level in human MCF7 cells at 10 uM within 30 mins; format: functional, cell-based; in short: as §2
MCF7 [12] = assay: Increase in endogenous C24-ceramide level in human MCF7 cells at 10 uM upto 2.5 hrs; format: functional, cell-based; in short: as §1
MCF7 [13] = assay: Decrease in endogenous sphingosine level in human MCF7 cells at 10 uM upto 2.5 hrs; format: functional, cell-based; in short: as §1
MCF7 [14] = assay: Decrease in endogenous C24:1-ceramide level in human MCF7 cells at 10 uM upto 2.5 hrs; format: functional, cell-based; in short: as §1
MCF7 [15] = assay: Decrease in endogenous C16-ceramide level in human MCF7 cells at 10 uM after 18 hrs; format: functional, cell-based; in short: as §1
MCF7 [16] = assay: Decrease in endogenous C24-ceramide level in human MCF7 cells at 10 uM after 18 hrs; format: functional, cell-based; in short: as §1
MCF7 [17] = assay: Growth inhibition of human MCF7 cells after 48 hrs; format: functional, cell-based
MCF7 [18] = assay: Increase in endogenous sphingosine level in human MCF7 cells at 10 uM within 30 mins; format: functional; in short: as §2
MCF7 [19] = assay: Decrease in endogenous sphingosine level in human MCF7 cells at 5 uM after 24 hrs; design: scale not given: the % may be the effect or the level left
MCF7 [20] = assay: Increase in endogenous C14-ceramide level in human MCF7 cells after 24 hrs; format: functional; in short: as §1
MCF7 [21] = assay: Increase in endogenous C16-ceramide level in human MCF7 cells after 24 hrs; format: functional; in short: as §1
MCF7 [22] = assay: Increase in endogenous C24:1-ceramide level in human MCF7 cells after 24 hrs; format: functional; in short: as §2
MCF7 [23] = assay: Increase in endogenous sphingosine level in human MCF7 cells after 24 hrs; format: functional; in short: as §2
MCF7 [24] = assay: Increase in endogenous C24-ceramide level in human MCF7 cells after 24 hrs; format: functional; in short: as §1
MCF7 [25] = assay: Increase in endogenous C16-ceramide level in human MCF7 cells at 10 uM upto 0.5 hrs; format: functional, cell-based; in short: as §1
MCF7 [26] = assay: Increase in endogenous C24-ceramide level in human MCF7 cells at 10 uM upto 0.5 hrs; format: functional, cell-based; in short: as §1
MCF7 [27] = assay: Increase in endogenous C24:1-ceramide level in human MCF7 cells at 10 uM upto 0.5 hrs; format: functional, cell-based; in short: as §2
MCF7 [28] = assay: Decrease in endogenous sphingosine level in human MCF7 cells at 10 uM upto 0.5 hrs; format: functional, cell-based; in short: as §1
MCF7 [29] = assay: Increase in endogenous C14-ceramide level in human MCF7 cells at 10 uM upto 24 hrs; format: functional; in short: as §1
MCF7 [30] = assay: Increase in endogenous C16-ceramide level in human MCF7 cells upto 24 hrs; format: functional; in short: as §1
MCF7 [31] = assay: Increase in endogenous C24-ceramide level in human MCF7 cells upto 24 hrs; format: functional; in short: as §2
MCF7 [32] = assay: Increase in endogenous C24:1-ceramide level in human MCF7 cells upto 24 hrs; format: functional; in short: as §2
MCF7 [33] = assay: Increase in endogenous sphingosine-1-phosphate level in human MCF7 cells after 5 to 10 hrs; format: functional, cell-based; in short: as §2
MCF7 [34] = assay: Increase in endogenous C24:1-ceramide level in human MCF7 cells at 50 uM after 24 hrs; format: functional; in short: as §2
MCF7 [35] = assay: Increase in endogenous ceramide level in human MCF7 cells at more than 5 uM after 24 hrs; format: functional, cell-based; in short: as §2
MCF7 [36] = assay: Decrease in endogenous C24-ceramide level in human MCF7 cells at 10 uM after 24 hrs; format: functional; design: scale not given: the % may be the effect or the level left; in short: as §1
MCF7 [37] = assay: Increase in endogenous C16-ceramide level in human MCF7 cells at 50 uM after 24 hrs; format: functional; in short: as §1
MCF7 [38] = assay: Increase in endogenous C16-ceramide level in human MCF7 cells at 10 uM after 1 to 2.5 hrs; format: functional; in short: as §1
MCF7 [39] = assay: Increase in endogenous C18-ceramide level in human MCF7 cells at 10 uM after 2.5 hrs; format: functional; in short: as §1
MCF7 [40] = assay: Increase in endogenous C24-ceramide level in human MCF7 cells at 50 uM after 24 hrs; format: functional; in short: as §2
MCF7 [41] = assay: Increase in endogenous C14-ceramide level in human MCF7 cells at 10 uM after 2.5 hrs; format: functional; in short: as §1
MCF7 [42] = assay: Decrease in endogenous C24:1-ceramide level in human MCF7 cells at 10 uM; design: scale not given: the % may be the effect or the level left
MCF7 [43] = assay: Increase in endogenous sphingosine level in human MCF7 cells upto 10 uM after 24 hrs; format: functional, cell-based; in short: as §2
MCF7 [44] = assay: Increase in endogenous sphingosine level in human MCF7 cells at 10 uM after 24 hrs; format: functional; in short: as §2
MCF7 [45] = assay: Increase in endogenous C24-ceramide level in human MCF7 cells at 10 uM after 1 to 2.5 hrs; format: functional, cell-based; in short: as §1
MCF7 [46] = assay: Increase in endogenous C24:1-ceramide level in human MCF7 cells at 10 uM after 1 to 2.5 hrs; format: functional, cell-based; in short: as §2
MCF7 [47] = assay: Increase in endogenous sphingosine level in human MCF7 cells at 10 uM after 1 to 2.5 hrs; format: functional, cell-based; in short: as §2
MCF7 [48] = assay: Decrease in endogenous sphingosine level in human MCF7 cells upto 10 uM after 48 hrs; format: functional; design: scale not given: the % may be the effect or the level left; in short: as §1
MCF7 [49] = assay: Decrease in endogenous sphingosine level in human MCF7 cells at 50 uM after 24 hrs; design: scale not given: the % may be the effect or the level left
MCF7 [50] = assay: Induction of endogenous C24:1-ceramide formation in human MCF7 cells after 10 hrs; format: functional; in short: as §2
MCF7 [51] = assay: Induction of endogenous C16-ceramide formation in human MCF7 cells after 10 hrs; format: functional; in short: as §2
MCF7 [52] = assay: Induction of endogenous C14-ceramide formation in human MCF7 cells after 10 hrs; format: functional; in short: as §2
MCF7 [53] = assay: Increase in endogenous ceramide level in human MCF7 cells upto 10 uM after 24 hrs; format: functional; in short: as §2
MCF7 [54] = assay: Increase in endogenous ceramide level in human MCF7 cells at 10 uM after 24 hrs; format: functional; in short: as §2
MCF7 [55] = assay: Increase in endogenous sphingosine level in human MCF7 cells >5 uM after 24 hrs; format: functional, cell-based; in short: as §2
MCF7 [56] = assay: Increase in endogenous C14-ceramide level in human MCF7 cells at 10 uM within 30 mins; format: functional; in short: as §1
MCF7 [57] = assay: Increase in endogenous sphingosine level in human MCF7 cells at 10 uM after 5 hrs; format: functional; in short: as §2

`CCCCCCCCCCCCNC(=O)N[C@H](CO)[C@H](O)c1ccc([N+](=O)[O-])cc1` gave an Activity (MCF7 [1]) of 90%, an Activity (MCF7 [2]) of 45% and an Activity (MCF7 [3]) of 170%. For the same compound, the Activity (MCF7 [4]) was 80%, the Activity (MCF7 [5]) was 80% and the Activity (MCF7 [6]) was “Active”. The Activity (MCF7 [7]) was “Active”, the Activity (MCF7 [8]) was “Active” and the Activity (MCF7 [9]) was “Active”. The Activity (MCF7 [10]) was “Active”, the Activity (MCF7 [11]) was “Active” and the Activity (MCF7 [12]) was “Active”. For the same compound, the Activity (MCF7 [13]) was “Active”, the Activity (MCF7 [14]) was “Active” and the Activity (MCF7 [15]) was “Active”. The Activity (MCF7 [16]) was “Active”, the Activity (MCF7 [17]) was “Active” and the Activity (MCF7 [18]) was “Active”. It also gave an Activity (MCF7 [19]) of 80%.

`O=C(CCCCCCCCCCCCCCC[n+]1ccccc1)N[C@H](CO)[C@H](O)c1ccc([N+](=O)[O-])cc1.[Br-]` was tested, and the Activity (MCF7 [20]) was 800%, the Activity (MCF7 [21]) was 800% and the Activity (MCF7 [22]) was 270%. For the same compound, the Activity (MCF7 [23]) was 350%, the Activity (MCF7 [24]) was 140% and the Activity (MCF7 [25]) was “Active”. The Activity (MCF7 [26]) was “Active”, the Activity (MCF7 [27]) was “Active” and the Activity (MCF7 [28]) was “Active”. The Activity (MCF7 [29]) was 760%, the Activity (MCF7 [30]) was 820% and the Activity (MCF7 [31]) was 130%. For the same compound, the Activity (MCF7 [32]) was 260% and the Activity (MCF7 [33]) was “Active”.

In the case of `CCCCCCCCCCCCCC(=O)N[C@H](CO)[C@H](O)c1ccc([N+](=O)[O-])cc1`, the Activity (MCF7 [34]) is reported as 380%, the Activity (MCF7 [2]) is reported as 50% and the Activity (MCF7 [35]) is reported as “Active”. It also gave an Activity (MCF7 [3]) of 300%, an Activity (MCF7 [36]) of 80% and an Activity (MCF7 [37]) of 340%. For the same compound, the Activity (MCF7 [38]) was 120%, the Activity (MCF7 [39]) was “Active” and the Activity (MCF7 [17]) was “Active”. For the same compound, the Activity (MCF7 [40]) was 220%, the Activity (MCF7 [41]) was 120% and the Activity (MCF7 [42]) was 80%.

With `CCCCCCCCCCCCNC(=O)N[C@H](C)[C@@H](O)c1ccccc1` the Activity (MCF7 [3]) was 180%, the Activity (MCF7 [43]) was “Active” and the Activity (MCF7 [37]) was “Active”. For the same compound, the Activity (MCF7 [44]) was 140%, the Activity (MCF7 [45]) was “Active” and the Activity (MCF7 [46]) was “Active”. The Activity (MCF7 [47]) was “Active”, the Activity (MCF7 [48]) was 25% and the Activity (MCF7 [17]) was “Active”. The Activity (MCF7 [49]) was 25%.

`C[C@@H](NC(=O)CCCCCCCCCCCCCCC[n+]1ccccc1)[C@@H](O)c1ccccc1.[Br-]` showed an Activity (MCF7 [50]) of 142%, an Activity (MCF7 [51]) of 157% and an Activity (MCF7 [52]) of 310%. For the same compound, the Activity (MCF7 [53]) was 260%, the Activity (MCF7 [54]) was 260% and the Activity (MCF7 [55]) was “Active”. The Activity (MCF7 [20]) was “Dose-dependent effect”, the Activity (MCF7 [21]) was “Dose-dependent effect” and the Activity (MCF7 [22]) was “Dose-dependent effect”. For the same compound, the Activity (MCF7 [23]) was “Dose-dependent effect”, the Activity (MCF7 [33]) was “Active” and the Activity (MCF7 [56]) was 190%. For the same compound, the Activity (MCF7 [57]) was 300%.
